Measurements published in ChEMBL document CHEMBL3779826, “Converting maslinic acid into an effective inhibitor of acylcholinesterases” (Eur J Med Chem, 2015).

Legend:
Acetylcholinesterase = Acetylcholinesterase (Electrophorus electricus, UniProt O42275); experiment: Inhibition of Electrophorus electricus AChE using acetylthiocholine iodide as substrate preincubated for 20mins before the addition of substrate by Ellman's method; conditions: for Ki: read-out: Ki
[1] = target: Acetylcholinesterase (Electrophorus electricus) (UniProt O42275); experiment: Mixed type inhibition of Electrophorus electricus AChE by Lineweaver-Burk plot analysis
How it was run: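 Ellman kinetics at 30 °C in pH 8.0 Tris-HCl with DTNB. Enzyme plus inhibitor (3 concentrations and a water blank) was preincubated for 20 min, then ATChI was added at 0.9375, 0.625, 0.325 or 0.1875 mM. A415 was read every minute for 30 min, in triplicate. Mode, Ki and Ki' came from Lineweaver-Burk, Dixon and Cornish-Bowden plots.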

Cholinesterase = Cholinesterase (Equus caballus, UniProt P81908); experiment: Inhibition of equine serum BChE using butyrylthiocholine iodide as substrate preincubated for 20mins before the addition of substrate by Ellman's method; conditions: read-out: Ki
[2] = target: Acetylcholinesterase (Electrophorus electricus) (UniProt O42275); experiment: Inhibition of Electrophorus electricus AChE at 3 uM using acetylthiocholine iodide as substrate preincubated for 20mins before the addition of substrate by Ellman's method
How it was run: (§1)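 Ellman assay: enzyme in Tris-HCl pH 8.0 with NaN3, plus DTNB (3 mM stock with NaCl and MgCl2), was preincubated with compound at 30 °C for 20 min. Thiocholine substrate was then added and absorbance at 415 nm recorded at 30 °C for 30 min at 1-min intervals, in triplicate. Residual DMSO below 0.5%.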

[3] = target: Cholinesterase (Equus caballus) (UniProt P81908); experiment: Inhibition of equine serum BChE at 3 uM using butyrylthiocholine iodide as substrate preincubated for 20mins before the addition of substrate by Ellman's method; how it was run: as §1
[4] = target: Carbonic anhydrase 2 (Bos taurus) (UniProt P00921); experiment: Inhibition of bovine erythrocte carbonic anhydrase 2 at 3 uM
Candida antarctica [5] = experiment: Inhibition of Candida antarctica lipase at 3 uM using 4-NA as substrate preincubated for 20 mins before the addition of substrate
How it was run: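 Candida antarctica lipase in 50 mM Tris-HCl pH 8.0 was preincubated with compound at 37 °C for 20 min. Reaction started with 4-NA ([…] as added). Absorbance at 415 nm was read kinetically at 37 °C for 10 min at 1-min intervals. Relative inhibition was taken as the ratio of linear-range slopes, compound over blank.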

[6] = target: Cholinesterase (Equus caballus) (UniProt P81908); experiment: Inhibition of equine serum BChE at 40 uM using butyrylthiocholine iodide as substrate preincubated for 20mins before the addition of substrate by Ellman's method; how it was run: as §1
[7] = target: Carbonic anhydrase 2 (Bos taurus) (UniProt P00921); experiment: Inhibition of bovine erythrocte carbonic anhydrase 2 at 40 uM
Candida antarctica [8] = experiment: Inhibition of Candida antarctica lipase at 40 uM using 4-NA as substrate preincubated for 20 mins before the addition of substrate
How it was run: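 Candida antarctica lipase (stock 2.003 U/ml) in 50 mM Tris-HCl pH 8.0, preincubated with compound at 37 °C for 20 min. Reaction started with 4-NA; absorbance at 415 nm followed at 37 °C for 10 min at 1 min intervals. Relative inhibition taken as the ratio of linear-range slopes, compound over blank.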

[9] = target: Acetylcholinesterase (Electrophorus electricus) (UniProt O42275); conditions: 40 uM

Acetylcholinesterase (Electrophorus electricus), sequence (O42275 24-633 limits assumed): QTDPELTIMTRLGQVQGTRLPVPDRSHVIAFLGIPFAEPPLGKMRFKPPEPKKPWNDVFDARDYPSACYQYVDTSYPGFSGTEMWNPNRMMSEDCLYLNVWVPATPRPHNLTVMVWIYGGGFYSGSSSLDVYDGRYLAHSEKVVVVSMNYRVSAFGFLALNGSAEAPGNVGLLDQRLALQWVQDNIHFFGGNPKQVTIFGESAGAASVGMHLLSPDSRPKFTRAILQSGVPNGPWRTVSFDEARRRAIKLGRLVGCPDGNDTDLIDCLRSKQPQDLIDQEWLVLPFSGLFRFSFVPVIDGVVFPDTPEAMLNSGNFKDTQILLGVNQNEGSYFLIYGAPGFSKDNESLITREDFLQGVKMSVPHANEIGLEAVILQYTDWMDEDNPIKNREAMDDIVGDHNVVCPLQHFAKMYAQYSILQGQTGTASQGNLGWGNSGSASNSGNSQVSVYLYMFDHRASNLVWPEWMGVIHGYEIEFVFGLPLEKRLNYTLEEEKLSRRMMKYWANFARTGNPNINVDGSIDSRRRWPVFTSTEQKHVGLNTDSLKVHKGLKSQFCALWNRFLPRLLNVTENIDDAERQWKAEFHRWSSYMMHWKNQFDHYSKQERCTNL
Acetylcholinesterase, sequence (O42275 whole entry): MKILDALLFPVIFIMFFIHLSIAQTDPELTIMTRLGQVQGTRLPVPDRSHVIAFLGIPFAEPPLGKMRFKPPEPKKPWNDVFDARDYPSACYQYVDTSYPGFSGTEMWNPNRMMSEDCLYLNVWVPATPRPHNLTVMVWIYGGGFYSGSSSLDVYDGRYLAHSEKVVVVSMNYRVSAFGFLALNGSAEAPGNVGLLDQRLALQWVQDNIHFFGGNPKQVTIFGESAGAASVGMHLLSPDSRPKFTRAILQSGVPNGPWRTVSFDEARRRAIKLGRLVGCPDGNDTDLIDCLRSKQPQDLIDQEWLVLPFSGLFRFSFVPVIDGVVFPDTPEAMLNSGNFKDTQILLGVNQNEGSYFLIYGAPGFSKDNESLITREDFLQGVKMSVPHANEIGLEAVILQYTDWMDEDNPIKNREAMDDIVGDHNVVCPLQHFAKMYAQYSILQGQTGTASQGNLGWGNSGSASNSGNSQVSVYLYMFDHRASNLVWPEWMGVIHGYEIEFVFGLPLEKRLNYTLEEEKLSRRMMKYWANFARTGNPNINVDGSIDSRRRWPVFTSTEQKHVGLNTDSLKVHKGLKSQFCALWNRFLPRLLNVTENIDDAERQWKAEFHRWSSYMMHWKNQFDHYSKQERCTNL
Cholinesterase, sequence (P81908 whole entry): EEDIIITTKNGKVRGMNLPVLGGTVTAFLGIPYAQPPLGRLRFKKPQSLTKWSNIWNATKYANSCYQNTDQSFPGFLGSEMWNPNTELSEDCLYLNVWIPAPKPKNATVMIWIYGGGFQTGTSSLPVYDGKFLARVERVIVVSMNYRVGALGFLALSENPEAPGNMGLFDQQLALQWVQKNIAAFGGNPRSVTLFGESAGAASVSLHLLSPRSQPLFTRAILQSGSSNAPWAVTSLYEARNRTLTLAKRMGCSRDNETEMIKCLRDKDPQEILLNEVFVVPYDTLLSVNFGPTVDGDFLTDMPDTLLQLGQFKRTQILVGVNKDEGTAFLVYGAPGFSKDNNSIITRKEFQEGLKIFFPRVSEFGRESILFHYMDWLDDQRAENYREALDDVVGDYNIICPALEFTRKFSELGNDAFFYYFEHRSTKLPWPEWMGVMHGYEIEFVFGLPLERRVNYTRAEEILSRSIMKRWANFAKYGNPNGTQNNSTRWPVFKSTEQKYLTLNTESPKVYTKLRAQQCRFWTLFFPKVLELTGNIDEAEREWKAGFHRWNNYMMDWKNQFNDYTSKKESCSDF
Cholinesterase (Equus caballus), sequence (P81908 whole entry): as above
Carbonic anhydrase 2 (Bos taurus), sequence (P00921 2-260 limits assumed): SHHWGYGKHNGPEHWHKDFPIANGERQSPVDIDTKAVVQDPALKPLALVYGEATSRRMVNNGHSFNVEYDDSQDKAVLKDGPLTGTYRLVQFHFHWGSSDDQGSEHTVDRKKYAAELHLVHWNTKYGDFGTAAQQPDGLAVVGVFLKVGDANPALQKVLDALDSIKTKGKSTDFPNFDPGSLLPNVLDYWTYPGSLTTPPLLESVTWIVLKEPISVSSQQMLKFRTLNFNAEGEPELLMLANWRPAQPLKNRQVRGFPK

Structure (SMILES)	IC50 (Acetylcholinesterase) [µM]	Ki (Acetylcholinesterase) [µM]	Kiuc [1] [µM]	Ki (Cholinesterase) [µM]	inhibition [2] [%]	inhibition [3] [%]	inhibition [4] [%]	inhibition (Candida antarctica [5]) [%]	inhibition [6] [%]	inhibition [7] [%]	inhibition (Candida antarctica [8]) [%]	inhibition [9] [%]
COC(=O)[C@]12CCC(C)(C)C[C@H]1C1=CC[C@@H]3[C@@]4(C)C[C@@H](O)[C@H](OS(N)(=O)=O)C(C)(C)[C@@H]4CC[C@@]3(C)[C@]1(C)CC2	21.3	20.5	38.6	> 20	–	–	–	–	–	–	–	–
COc1ccc(COC(=O)[C@]23CCC(C)(C)C[C@H]2C2=CC[C@@H]4[C@@]5(C)C[C@@H](O)[C@H](O)C(C)(C)[C@@H]5CC[C@@]4(C)[C@]2(C)CC3)cc1	–	6.49	69.6	> 100	–	–	–	–	–	–	–	–
CCCCCCOC(=O)[C@]12CCC(C)(C)C[C@H]1C1=CC[C@@H]3[C@@]4(C)C[C@@H](O)[C@H](O)C(C)(C)[C@@H]4CC[C@@]3(C)[C@]1(C)CC2	4.38	4.78	5.11	> 6	62	0	0	0	–	–	–	–
CC1(C)CC[C@]2(C(=O)OCCC#CCl)CC[C@]3(C)C(=CC[C@@H]4[C@@]5(C)C[C@@H](O)[C@H](O)C(C)(C)[C@@H]5CC[C@]43C)[C@@H]2C1	6.57	5.71	14.8	> 6	–	–	–	–	–	–	–	–
CC1(C)CC[C@@]2(C(=O)OCc3ccc([N+](=O)[O-])cc3)CC[C@@]3(C)C(=CC[C@H]4[C@]5(C)C[C@H](O)[C@@H](O)C(C)(C)[C@H]5CC[C@@]43C)[C@H]2C1 (single isomer, unassigned)	7.41	6.14	7.22	> 4	–	–	–	–	–	–	–	–
CC1(C)CC[C@]2(C(=O)OCC3CCCCC3)CC[C@]3(C)C(=CC[C@@H]4[C@@]5(C)C[C@@H](O)[C@H](O)C(C)(C)[C@@H]5CC[C@]43C)[C@@H]2C1	3.87	10	2.67	> 14	–	–	–	–	–	–	–	–
C=CCCOC(=O)[C@]12CCC(C)(C)C[C@H]1C1=CC[C@@H]3[C@@]4(C)C[C@@H](O)[C@H](O)C(C)(C)[C@@H]4CC[C@@]3(C)[C@]1(C)CC2	6.25	3.31	11.5	> 10	–	–	–	–	–	–	–	–
CC1(C)CC[C@]2(C(=O)OCCCO)CC[C@]3(C)C(=CC[C@@H]4[C@@]5(C)C[C@@H](O)[C@H](O)C(C)(C)[C@@H]5CC[C@]43C)[C@@H]2C1	13.8	20.1	13.7	> 10	–	–	–	–	–	–	–	–
CC1(C)CC[C@]2(C(=O)OCCCCl)CC[C@]3(C)C(=CC[C@@H]4[C@@]5(C)C[C@@H](O)[C@H](O)C(C)(C)[C@@H]5CC[C@]43C)[C@@H]2C1	4.07	8.76	3.45	> 6	–	–	–	–	–	–	–	–
CC1(C)CC[C@]2(C(=O)OC/C=C\CCl)CC[C@]3(C)C(=CC[C@@H]4[C@@]5(C)C[C@@H](O)[C@H](O)C(C)(C)[C@@H]5CC[C@]43C)[C@@H]2C1	17.6	22.5	9.38	> 80	–	–	–	–	7	1	0	79
CC1(C)CC[C@]2(C(=O)OCCCBr)CC[C@]3(C)C(=CC[C@@H]4[C@@]5(C)C[C@@H](O)[C@H](O)C(C)(C)[C@@H]5CC[C@]43C)[C@@H]2C1	31.2	34.9	24.4	> 80	–	–	–	–	16	1	18	39
CCCOC(=O)[C@]12CCC(C)(C)C[C@H]1C1=CC[C@@H]3[C@@]4(C)C[C@@H](O)[C@H](O)C(C)(C)[C@@H]4CC[C@@]3(C)[C@]1(C)CC2	8.76	16.9	15.4	> 6	56	0	0	0	–	–	–	–
C#CCCOC(=O)[C@]12CCC(C)(C)C[C@H]1C1=CC[C@@H]3[C@@]4(C)C[C@@H](O)[C@H](O)C(C)(C)[C@@H]4CC[C@@]3(C)[C@]1(C)CC2	11.7	6.76	32.5	> 20	–	–	–	–	–	–	–	–
